Measurements from different studies.
Each line is one published result; the experiments were not run side by side.
Target: Discoidin domain-containing receptor 2 (DDR2, Homo sapiens, UniProt Q16832)
One construct used (Q16832 1-855): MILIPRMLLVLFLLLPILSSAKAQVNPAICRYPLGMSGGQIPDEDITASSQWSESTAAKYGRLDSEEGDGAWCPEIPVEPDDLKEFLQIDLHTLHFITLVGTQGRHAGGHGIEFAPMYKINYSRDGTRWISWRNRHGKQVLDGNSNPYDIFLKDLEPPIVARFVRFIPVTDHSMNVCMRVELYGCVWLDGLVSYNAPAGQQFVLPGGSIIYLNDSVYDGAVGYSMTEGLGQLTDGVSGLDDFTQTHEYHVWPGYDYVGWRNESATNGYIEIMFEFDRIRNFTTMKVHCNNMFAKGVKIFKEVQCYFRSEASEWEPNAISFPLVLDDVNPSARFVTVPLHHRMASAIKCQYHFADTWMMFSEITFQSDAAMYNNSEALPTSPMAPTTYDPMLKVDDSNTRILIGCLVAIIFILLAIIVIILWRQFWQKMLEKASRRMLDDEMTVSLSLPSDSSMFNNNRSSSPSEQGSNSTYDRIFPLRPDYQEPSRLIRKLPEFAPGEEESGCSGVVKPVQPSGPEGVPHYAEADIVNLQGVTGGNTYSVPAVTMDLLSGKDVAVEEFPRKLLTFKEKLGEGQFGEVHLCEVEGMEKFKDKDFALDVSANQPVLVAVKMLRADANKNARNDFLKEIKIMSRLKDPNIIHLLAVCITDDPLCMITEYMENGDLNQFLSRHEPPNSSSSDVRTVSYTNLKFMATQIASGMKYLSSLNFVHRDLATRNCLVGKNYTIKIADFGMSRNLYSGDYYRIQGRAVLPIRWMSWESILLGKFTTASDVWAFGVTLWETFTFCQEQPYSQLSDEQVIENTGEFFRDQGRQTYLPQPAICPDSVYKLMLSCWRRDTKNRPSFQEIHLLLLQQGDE

Compound	test	setting	remaining binding [%]
CS(=O)(=O)NCC[C@H](NC(=O)c1cncc2c1cnn2-c1ccc(F)cc1)c1ccnc(S(C)(=O)=O)c1	cell-free assay, competition with immobilised ligand	1 µM	100
Cc1cnc(Nc2ccc(C(=O)N3CCC(N4CCCC4)CC3)cc2)nc1-c1cc2ccccc2s1	binding, competition with immobilised ligand	1 µM	8
Nc1cnc(N2CCc3cc(S(=O)(=O)Nc4c(F)cc(Cl)cc4F)cc(N4CCCC4=O)c32)nc1	cell-free assay, competition with immobilised ligand	1 µM	100
F[C@@H]1CCN(c2nccc(-c3cnn4ncccc34)n2)C1	binding	1 µM	91
COc1cnc(Nc2cccc(S(N)(=O)=O)c2)nc1N1CCN(c2ccccc2)CC1	binding, competition with immobilised ligand	1 µM	66
CCN1CCN(Cc2ccc(C(=O)Nc3ccc(C)c(Oc4ccc5c(c4)CC(=O)N5)c3)cc2C(F)(F)F)CC1	binding, competition with immobilised ligand	1 µM	14
O=C(NCCCN1CCOCC1)c1ccc(Nc2nccc(-c3cc4ccccc4s3)n2)cc1	binding, competition with immobilised ligand	1 µM	43
CN(c1nccc(-c2cnn3ncccc23)n1)C1CC1	binding	1 µM	100
O=C(O)c1cc(-c2ccc(C3CCNCC3)cc2)c2ccc(-c3ccc(C(F)(F)F)cc3)cc2c1	cell-free assay, competition with immobilised ligand	1 µM	100
c1cncc(-c2cccc(Nc3nccc(NC4CCCCC4)n3)c2)c1	binding, competition with immobilised ligand	10 µM	86
c1cnn2ncc(-c3ccnc(N4CCC45COC5)n3)c2c1	binding	1 µM	83
O=C(NCC1CCOCC1)c1n[nH]cc1NC(=O)c1c(F)cccc1F	binding, competition with immobilised ligand	1 µM	100
O=C(Nc1cccnn1)N1CCC(=Cc2cccc(Oc3ccc(C(F)(F)F)cn3)c2)CC1	cell-free assay, competition with immobilised ligand	1 µM	100
Cc1cnn2ncc(-c3ccnc(N(C)C)n3)c2c1	binding	1 µM	69
O=C(NCCCN1CCOCC1)c1ccc(Nc2ncc(Cl)c(-c3ccc(Cl)s3)n2)cc1	binding, competition with immobilised ligand	1 µM	61
COc1ncc2cc3ccccc3nc2c1C#N	cell-free assay, competition with immobilised ligand	5 µM	94
CCCOc1ccc([C@H]2[C@H](C(=O)O)[C@@H](c3ccc4c(c3)OCO4)CN2CC(=O)Nc2c(CC)cccc2CC)cc1	cell-free assay, competition with immobilised ligand	1 µM	71
COc1cnc(Nc2cccc(S(N)(=O)=O)c2)nc1N1CCN(c2ccccc2)C(=O)C1	binding, competition with immobilised ligand	1 µM	100
CC(C)CC(=O)N1CCc2nc(-c3ccc(Br)cc3)nc(N(C)Cc3ccccc3)c2C1	cell-free assay, competition with immobilised ligand	0.1 µM	97
CN(CCCC(F)(F)F)c1nccc(-c2cnn3ncccc23)n1	binding	1 µM	96
